DNA FID counter = compounds displacing fluorescent DNA intercalator, primary screen, artefact control for HCV NS3 helicase inhibitor project, biochemical, FID fluorescence | DNA fluorescent intercalator displacement | inhibition, % at 7.9 µM | actives 0.17% (n = 290,000); in the data active = inhibition above about 37%;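 also: higher means more ethidium bromide displaced from hairpin DNA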
SUMO Mot1 rescue = yeast Mot1-301 growth rescue at high temperature, primary screen, SUMOylation pathway inhibitor project, S. cerevisiae, ATP luminescence, 38.5C; S. cerevisiae Mot1-301 growth rescue; percent above DMSO median, 100 means doubled; growth rescue, % at 18.8 µM; actives 1% (n = 320,000); AID 2716, 2010;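 active = every valid replicate shows activation above 250% relative to neutral control wells; inactive = the rest, any valid replicate at or below 250%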
VIM-2 inh = VIM-2 metallo-beta-lactamase inhibitors, primary screen, biochemical, epi-absorbance readout, Pseudomonas aeruginosa enzyme. inhibition, % at 5.6 µM. purified VIM-2, nitrocefin hydrolysis, epi-absorbance fluorescence. actives 0.89% (n = 290,000);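 active = inhibition above the mean of all tested compounds plus 3 SD, cutoff set per screening run, cut at about 7.5% in these data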;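 also: red hydrolysis product quenches plate fluorescence so inhibitors raise well fluorescence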
SUMO HTRF inh = inhibitors of in vitro SUMOylation cascade, primary screen, biochemical, HTRF, uHTS. actives 0.36% (n = 290,000). inhibition, % at 35 µM. HTRF SUMOylation assay, SAE1/SAE2 + UBC9. AID 2006, 2009; in the data active = inhibition above about 50%, passing the limit was not always enough
Target sequence (P63279 whole entry, looked up): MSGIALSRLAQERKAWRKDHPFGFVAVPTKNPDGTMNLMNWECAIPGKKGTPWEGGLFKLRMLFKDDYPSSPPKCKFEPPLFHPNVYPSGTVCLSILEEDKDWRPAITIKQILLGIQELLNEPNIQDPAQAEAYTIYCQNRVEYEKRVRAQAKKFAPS
NALP1 yeast inh = NALP1 inflammasome inhibitors in reconstituted yeast, colorimetric, S. cerevisiae, triplicate retest; actives 0.61% (n = 280,000); S. cerevisiae NALP1/ASC/caspase-1 growth, X-gal OD620, 72 h; inhibition, % at 10 µM; in the data active = inhibition mostly above about 24%, no sharp cut-off; inactive = mostly below about 32%
IMP-1 inh-1 = IMP-1 metallo-beta-lactamase inhibitors, primary screen, biochemical, epi-absorbance readout, Pseudomonas aeruginosa enzyme. purified IMP-1, nitrocefin hydrolysis, epi-absorbance fluorescence. inhibition, % at 5.6 µM. AID 1556, 2009. actives 0.45% (n = 290,000). metallo-beta-lactamase IMP-1 (Pseudomonas aeruginosa);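 active = inhibition above the mean plus 3 SD of all compounds in the same screening run, cut at about 4.5% in these data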
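System: Purified recombinant IMP-1 metallo-beta-lactamase enzyme | Measured by: Fluorescence quenching readout, ex 480/em 530 nm | Replication: Singlicate | Incubation: 15 min preincubation plus 25 min reaction at 25 °C | Evaluation: Percent inhibition from optical density relative to buffer-blank wells | Benchmarks: DMSO with and without IMP-1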
IMP-1 inh-2 = IMP-1 metallo-beta-lactamase inhibitors, confirmation, selectivity assay for selective VIM-2 inhibitor project, biochemical, epi-absorbance readout, triplicate. shares compounds with VIM-2 inh. purified IMP-1, nitrocefin hydrolysis, epi-absorbance fluorescence. inhibition, % at 5.6 µM. 1,300 tested, under 10 active. AID 1856, 2009; call rule not given here
VIM-2 FRET inh = VIM-2 inhibitors in FRET format, confirmation, artefact control for selective VIM-2 inhibitor project, biochemical, epi-absorbance artifact exclusion. shares compounds with VIM-2 inh. purified VIM-2, CCF2 FRET substrate hydrolysis. inhibition, % at 5.6 µM. actives 23% (n = 1,300). AID 1857, 2009;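 active = inhibition above the mean of all tested compounds plus 3 SD, cut at about 19% in these data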
TEM-1 counter = TEM-1 serine beta-lactamase inhibitors, counter-screen for VIM-2 inhibitor project, biochemical, epi-absorbance, HTS | inhibition, % at 5.6 µM | shares compounds with VIM-2 inh | AID 1866, 2009 | actives 3% (n = 1,300) | Purified TEM-1, nitrocefin hydrolysis, epi-absorbance fluorescence;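 active = inhibition above that campaign's mean inhibition plus 3 SD, cut at about 0.46% in these data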
Target sequence (P62593 whole entry, looked up): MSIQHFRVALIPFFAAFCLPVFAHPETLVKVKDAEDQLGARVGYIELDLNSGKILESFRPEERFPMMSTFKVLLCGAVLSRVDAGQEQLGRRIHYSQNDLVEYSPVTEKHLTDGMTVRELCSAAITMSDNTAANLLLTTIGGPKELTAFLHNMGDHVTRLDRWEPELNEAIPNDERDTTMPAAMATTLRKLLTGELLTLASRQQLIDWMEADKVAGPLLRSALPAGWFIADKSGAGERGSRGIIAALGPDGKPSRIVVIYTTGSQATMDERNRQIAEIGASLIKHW
VIM-2 inh conf = VIM-2 metallo-beta-lactamase inhibitors, confirmation, biochemical, epi-absorbance, hits shared with IMP-1 screen | shares compounds with VIM-2 inh | purified VIM-2, nitrocefin hydrolysis | inhibition, % at 5.6 µM | actives 96% (n = 1,300) | AID 2187, 2009;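 active = inhibition of the VIM-2 beta-lactamase enzyme above about 11% from the earlier first-round screen, limit read from the data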
A number is an active result. Hits are enriched below; roughly 2.9% of the tested compounds scored in any of these assays.

How did Cc1oc(C(C)(C)C)cc1C(=O)NC1CCN(Cc2ccccc2)CC1 do in these assays?
DNA FID counter: inactive; SUMO Mot1 rescue: inactive; VIM-2 inh: inactive; SUMO HTRF inh: inactive; NALP1 yeast inh: inactive; IMP-1 inh-1: inactive

Results for COc1ccc(-c2ccc(CNCc3ccccn3)o2)cc1Cl ?
DNA FID counter: inactive; SUMO Mot1 rescue: inactive; VIM-2 inh: 55; SUMO HTRF inh: inactive; NALP1 yeast inh: inactive; IMP-1 inh-1: inactive; IMP-1 inh-2: inactive; VIM-2 FRET inh: inactive; TEM-1 counter: inactive; VIM-2 inh conf: 67

What do the screens show for `CCCN1CCN(CCCNC(=O)C2CCCN(c3nc4ccc(OCC)cc4s3)C2)CC1` (centres undefined)?
DNA FID counter: inactive; SUMO Mot1 rescue: inactive; VIM-2 inh: inactive; SUMO HTRF inh: inactive; NALP1 yeast inh: inactive; IMP-1 inh-1: inactive

How did Cc1cc(Br)ccc1OCCCCN1CCC(C)CC1 do in these assays?
DNA FID counter: inactive; SUMO Mot1 rescue: inactive; VIM-2 inh: inactive; SUMO HTRF inh: inactive; NALP1 yeast inh: 56; IMP-1 inh-1: inactive

What do the screens show for `COC(=O)c1c(NC(=O)c2ccco2)sc2c1CCN(C(C)=O)C2`?
DNA FID counter: inactive; SUMO Mot1 rescue: inactive; VIM-2 inh: 21; SUMO HTRF inh: inactive; NALP1 yeast inh: inactive; IMP-1 inh-1: inactive; IMP-1 inh-2: inactive; VIM-2 FRET inh: inactive; TEM-1 counter: inactive; VIM-2 inh conf: 30

What do the screens show for `O=C(CSc1nnc(NC(=O)c2ccccc2)s1)NCc1ccco1`?
DNA FID counter: inactive; SUMO Mot1 rescue: inactive; VIM-2 inh: 25; SUMO HTRF inh: inactive; NALP1 yeast inh: inactive; IMP-1 inh-1: inactive; IMP-1 inh-2: inactive; VIM-2 FRET inh: 44; TEM-1 counter: inactive; VIM-2 inh conf: 28

What do the screens show for `Cc1cc(=O)c(C(=O)O)cn1Nc1ccc(F)cc1`?
DNA FID counter: inactive; VIM-2 inh: inactive; SUMO HTRF inh: inactive; NALP1 yeast inh: inactive; IMP-1 inh-1: inactive

Results for Cc1ccc([N+](=O)[O-])cc1NC(=O)CSc1nncn1-c1ccccn1 ?
DNA FID counter: inactive; SUMO Mot1 rescue: inactive; VIM-2 inh: inactive; SUMO HTRF inh: inactive; NALP1 yeast inh: inactive; IMP-1 inh-1: inactive

Results for COc1ccc(C(=O)CSc2nnc(CNC(=O)c3ccc(OC)c(OC)c3)n2C)cc1 ?
DNA FID counter: inactive; VIM-2 inh: inactive; SUMO HTRF inh: inactive; NALP1 yeast inh: inactive; IMP-1 inh-1: inactive

What do the screens show for `Cc1ccccc1C(=O)Nc1nnc(SCC(=O)NCc2ccco2)s1`?
DNA FID counter: inactive; SUMO Mot1 rescue: inactive; VIM-2 inh: 52; SUMO HTRF inh: inactive; NALP1 yeast inh: inactive; IMP-1 inh-1: inactive; IMP-1 inh-2: inactive; VIM-2 FRET inh: 75; TEM-1 counter: inactive; VIM-2 inh conf: 61

Results for CC(=O)N1c2ccc(S(=O)(=O)NCC3CCC(C(=O)N4CCCC(C)C4)CC3)cc2CC1C (centres undefined) ?
DNA FID counter: inactive; SUMO Mot1 rescue: inactive; VIM-2 inh: inactive; SUMO HTRF inh: inactive; NALP1 yeast inh: inactive; IMP-1 inh-1: inactive

What do the screens show for `CN1C(=O)/C(=C/C=C2\SCCN2C)N(C)C1=S`?
DNA FID counter: inactive; VIM-2 inh: inactive; SUMO HTRF inh: inactive; NALP1 yeast inh: inactive; IMP-1 inh-1: inactive

What do the screens show for `Cc1cc(OC(C)C(=O)NCC(O)c2ccccc2)c2c(C)c(C)c(=O)oc2c1` (centres undefined)?
DNA FID counter: inactive; SUMO Mot1 rescue: inactive; VIM-2 inh: inactive; SUMO HTRF inh: inactive; NALP1 yeast inh: inactive; IMP-1 inh-1: inactive

Results for Cc1ccc(CN(C)C(=O)c2cc(S(=O)(=O)N3CCOCC3)ccc2F)o1 ?
SUMO Mot1 rescue: inactive

Results for CCOC(=O)c1sc2nc(C)nc(NC3CCC(O)CC3)c2c1C (centres undefined) ?
DNA FID counter: inactive; SUMO Mot1 rescue: inactive; VIM-2 inh: 23.4; SUMO HTRF inh: inactive; NALP1 yeast inh: inactive; IMP-1 inh-1: inactive; IMP-1 inh-2: inactive; VIM-2 FRET inh: inactive; TEM-1 counter: inactive; VIM-2 inh conf: 32.0

What do the screens show for `CCOC(=O)c1cnc(-n2nc(C)cc2C)nc1NC1CCCCC1`?
DNA FID counter: inactive; SUMO Mot1 rescue: inactive; VIM-2 inh: 14; SUMO HTRF inh: inactive; NALP1 yeast inh: inactive; IMP-1 inh-1: inactive; IMP-1 inh-2: inactive; VIM-2 FRET inh: inactive; TEM-1 counter: inactive; VIM-2 inh conf: 28

Results for O=C(/C=C/c1ccco1)Nc1ccccc1C(=O)Nc1cccc(C(=O)O)c1 ?
DNA FID counter: inactive; SUMO Mot1 rescue: inactive; VIM-2 inh: inactive; SUMO HTRF inh: inactive; NALP1 yeast inh: inactive; IMP-1 inh-1: inactive

How did Cc1nc(N2CCOCC2)c2oc3ccccc3c2n1 do in these assays?
DNA FID counter: inactive; SUMO Mot1 rescue: inactive; VIM-2 inh: 19; SUMO HTRF inh: inactive; NALP1 yeast inh: inactive; IMP-1 inh-1: inactive; IMP-1 inh-2: inactive; VIM-2 FRET inh: inactive; TEM-1 counter: inactive; VIM-2 inh conf: 34

What do the screens show for `O=C(CSc1nnc(NC(=O)C2CCCCC2)s1)NCc1ccco1`?
DNA FID counter: inactive; SUMO Mot1 rescue: inactive; VIM-2 inh: 28; SUMO HTRF inh: inactive; NALP1 yeast inh: inactive; IMP-1 inh-1: inactive; IMP-1 inh-2: inactive; VIM-2 FRET inh: 62; TEM-1 counter: inactive; VIM-2 inh conf: 43

Results for Clc1ccc(-c2ccc(CNCc3ccccn3)o2)cc1 ?
DNA FID counter: inactive; SUMO Mot1 rescue: inactive; VIM-2 inh: 24; SUMO HTRF inh: inactive; NALP1 yeast inh: inactive; IMP-1 inh-1: inactive; IMP-1 inh-2: inactive; VIM-2 FRET inh: inactive; TEM-1 counter: inactive; VIM-2 inh conf: 42
